Converted amounts (≈) assume the structure as drawn.
Assays:
[1] = Lipophilicity, log D of the compound at pH 7.4 by LC-MS based shake flask method; format: physicochemical; settings: buffer
In short: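 LogD at pH 7.4 measured by a high-throughput microscale shake-flask method with LC-MS/MS quantitation.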

[2] = Apparent permeability from basolateral to apical side in MDCK cells; format: ADME, cell-based, Canis lupus familiaris; settings: dog
[3] = Volume of distribution in Beagle dog; format: ADME, organism-based, Canis lupus familiaris; settings: in vivo
[4] = Oral bioavailability in cynomolgus monkey at 5 mg/kg via gavage administered as single dose; format: ADME, organism-based, Macaca fascicularis; settings: in vivo
[5] = Apparent permeability from apical to basolateral side in MDCK cells; format: ADME, cell-based, Canis lupus familiaris; settings: dog
[6] = Volume of distribution in Sprague-Dawley rat; format: ADME, organism-based; settings: in vivo
[7] = Oral bioavailability in Beagle dog at 5 mg/kg via gavage administered as single dose; format: ADME, organism-based, Canis lupus familiaris; settings: in vivo
[8] = Volume of distribution in cynomolgus monkey; format: ADME, organism-based, Macaca fascicularis; settings: in vivo
[9] = Oral bioavailability in Sprague-Dawley rat at 5 mg/kg via gavage administered as single dose; format: ADME, organism-based; settings: in vivo
[10] = Oral bioavailability in CD-1 mouse at 5 mg/kg via gavage administered as single dose; format: ADME, organism-based; settings: in vivo
[11] = Kinetic solubility of the compound; format: physicochemical; settings: read-out: Kinetic_solubility
[12] = Volume of distribution in CD-1 mouse; format: ADME, organism-based; settings: in vivo

Row | Compound | logD [1] | further results
1 | CN1CC[C@@](O)(C#Cc2ccnc(-n3ccc(C(N)=O)n3)c2)C1=O | 0.61 | 
2 | CN1CC[C@@](O)(C#Cc2ccnc(-n3nc(C(N)=O)cc3N)c2)C1=O | 2 | 
3 | COc1cnc2c(c1)c(C(N)=O)nn2-c1cccc(C#C[C@]2(O)CCN(C)C2=O)c1 | 1.9 | 
4 | CN1CC[C@@](O)(C#Cc2cccc(-c3nc(C(N)=O)c4ccccn34)c2)C1=O | 1.3 | 
5 | COc1ccc2c(-c3cccc(C#C[C@]4(O)CCN(C)C4=O)c3)nc(C(N)=O)n2c1 | 2.4 | 
6 | CN1CC[C@@](O)(C#Cc2cccc(-n3cc(C(N)=O)c4cccnc43)c2)C1=O | 2.4 | 
7 | CN1CC[C@@](O)(C#Cc2cccc(-n3nc(C(N)=O)c4cc(F)ccc43)c2)C1=O | 2.6 | 
8 | CN1CC[C@@](O)(C#Cc2cccc(-n3nc(C(N)=O)c4cccnc43)c2)C1=O | 1.6 | 
9 | CCOc1ccn2c(-c3cccc(C#C[C@]4(O)CCN(C)C4=O)c3)nc(C(N)=O)c2c1 | 1.9 | 
10 | CN1CC[C@@](O)(C#Cc2cccc(-c3ccnc(C(N)=O)n3)c2)C1=O | 1.6 | 
11 | CN1CC[C@@](O)(C#Cc2ccnc(-n3nc(C(N)=O)c4ccccc43)c2)C1=O | 1.9 | 
12 | CN1CC[C@@](O)(C#Cc2cccc(-c3cccc(C(N)=O)n3)c2)C1=O | 1.6 | 
13 | COc1cc(C(N)=O)nc(-c2cccc(C#C[C@]3(O)CCN(C)C3=O)c2)c1 | 1.9 | Papp B→A [2]: 10.2 ×10⁻⁶ cm/s; Vd [3]: 0.778 L/kg; bioavailability [4]: > 100%; Papp A→B [5]: 7.3 ×10⁻⁶ cm/s; Vd [6]: 1.35 L/kg; bioavailability [7]: 56%; Vd [8]: 1.39 L/kg; bioavailability [9]: 97%; bioavailability [10]: 54%; solubility kinetic [11]: 139 µM (≈ 50.8 µg/mL); Vd [12]: 1.58 L/kg
14 | CN1CC[C@@](O)(C#Cc2cccc(-n3nc(C(N)=O)c4ccccc43)c2)C1=O | 2.1 | 
15 | CN1CC[C@@](O)(C#Cc2cccc(-c3cccc(C(N)=O)c3)c2)C1=O | 1.6 | 
16 | COc1cc(C(N)=O)nc(-c2cccc(C#C[C@]3(O)CCN(C)C3=O)c2)n1 | 1.8 | 
17 | CN1CC[C@@](O)(C#Cc2cccc(-c3cc4ccccc4c(C(N)=O)n3)c2)C1=O | 2.5 | 
18 | CN1CC[C@@](O)(C#Cc2ccnc(-n3nc(C(N)=O)cc3C3CC3)c2)C1=O | 2 | 
19 | CN1CC[C@@](O)(C#Cc2ccnc(-n3nc(C(N)=O)c4c3CCCC4)c2)C1=O | 1.9 | 
20 | CN1CC[C@@](O)(C#Cc2cccc(-c3ccc(N)c(C(N)=O)n3)c2)C1=O | 1.7 | 
21 | CN1CC[C@@](O)(C#Cc2cccc(-c3nc(C(N)=O)n4ccccc34)c2)C1=O | 2.2 | 
22 | CN1CC[C@@](O)(C#Cc2cccc(-c3cncc(C(N)=O)n3)c2)C1=O | 1 | 
